Test results published in ChEMBL document CHEMBL2202967, “Synthesis, characterization and biological evaluation of ureidofibrate-like derivatives endowed with peroxisome proliferator-activated receptor activity” (J Med Chem, 2012).
Active and inactive are the calls of the source. No cut-off for these calls is given here.

What was measured:
[1] = target: T1, Peroxisome proliferator-activated receptor alpha (Homo sapiens, UniProt Q07869); assay: Agonist activity at human GAL4-fused PPARalpha ligand binding domain expressed in HepG2 cells after 20 hrs by luciferase reporter gene transactivation assay; type: cell-based
T1 sequence (Q07869 whole entry): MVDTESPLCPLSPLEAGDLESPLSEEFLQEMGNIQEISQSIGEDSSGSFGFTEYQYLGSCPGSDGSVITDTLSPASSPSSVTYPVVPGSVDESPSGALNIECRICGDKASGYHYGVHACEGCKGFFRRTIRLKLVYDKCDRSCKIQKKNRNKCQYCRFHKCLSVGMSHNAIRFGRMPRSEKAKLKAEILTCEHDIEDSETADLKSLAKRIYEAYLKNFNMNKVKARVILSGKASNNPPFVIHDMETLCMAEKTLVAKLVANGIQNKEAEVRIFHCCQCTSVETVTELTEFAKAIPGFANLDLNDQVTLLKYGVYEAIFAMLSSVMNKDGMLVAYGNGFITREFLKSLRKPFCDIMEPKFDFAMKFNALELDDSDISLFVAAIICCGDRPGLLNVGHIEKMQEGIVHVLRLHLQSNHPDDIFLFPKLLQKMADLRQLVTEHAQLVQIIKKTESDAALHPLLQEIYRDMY
In short: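 HepG2 cells in MEM with 10% heat-inactivated FBS, seeded at 10⁵ cells/well and transfected after 24 h by calcium phosphate. Plasmids: Gal4-PPARα LBD (30 ng), pGal5TKpGL3 luciferase reporter (100 ng) and pCMVβgal (250 ng). Ligands added 4 h post-transfection, for 20 h, in triplicate. Luciferase read in cell extracts, with β-galactosidase activity measured alongside; experiments repeated at least twice.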

[2] = target: T2, Peroxisome proliferator-activated receptor gamma (Homo sapiens, UniProt P37231); assay: Agonist activity at human GAL4-fused PPARgamma ligand binding domain expressed in HepG2 cells after 20 hrs by luciferase reporter gene transactivation assay; type: cell-based
T2 sequence (P37231 whole entry): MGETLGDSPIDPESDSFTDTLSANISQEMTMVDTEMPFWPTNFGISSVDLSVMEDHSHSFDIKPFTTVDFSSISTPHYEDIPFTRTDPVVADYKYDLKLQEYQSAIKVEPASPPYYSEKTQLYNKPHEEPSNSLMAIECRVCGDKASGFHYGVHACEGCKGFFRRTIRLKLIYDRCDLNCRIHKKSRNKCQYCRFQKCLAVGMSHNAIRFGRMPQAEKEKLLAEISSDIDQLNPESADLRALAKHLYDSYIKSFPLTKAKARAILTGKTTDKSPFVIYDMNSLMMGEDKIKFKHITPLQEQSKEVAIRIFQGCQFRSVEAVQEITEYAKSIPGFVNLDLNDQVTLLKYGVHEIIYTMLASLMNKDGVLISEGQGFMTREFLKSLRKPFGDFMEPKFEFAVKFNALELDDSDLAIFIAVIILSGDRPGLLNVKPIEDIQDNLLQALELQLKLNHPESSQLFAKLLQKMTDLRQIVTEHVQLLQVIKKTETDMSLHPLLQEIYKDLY

[3] = Solubility of the compound in HEPES buffer; type: physicochemical
[4] = target: T3, Peroxisome proliferator-activated receptor delta (Homo sapiens, UniProt Q03181); assay: Agonist activity at human GAL4-fused PPARdelta ligand binding domain expressed in COS-1 cells after 20 hrs by luciferase reporter gene transactivation assay; type: cell-based
T3 sequence (Q03181 whole entry): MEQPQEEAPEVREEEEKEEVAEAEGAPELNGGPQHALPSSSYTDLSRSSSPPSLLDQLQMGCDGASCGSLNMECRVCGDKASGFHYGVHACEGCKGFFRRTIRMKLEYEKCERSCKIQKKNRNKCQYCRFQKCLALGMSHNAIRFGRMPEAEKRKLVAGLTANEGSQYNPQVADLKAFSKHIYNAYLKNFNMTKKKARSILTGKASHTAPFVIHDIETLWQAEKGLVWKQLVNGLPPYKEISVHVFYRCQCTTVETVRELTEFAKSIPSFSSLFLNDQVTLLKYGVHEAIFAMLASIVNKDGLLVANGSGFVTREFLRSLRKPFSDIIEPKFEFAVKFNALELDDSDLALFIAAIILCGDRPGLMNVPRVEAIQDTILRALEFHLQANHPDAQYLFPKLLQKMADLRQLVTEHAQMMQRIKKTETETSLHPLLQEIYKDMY

LoVo [5] = assay: Antitumor activity against human LoVo cells assessed as inhibition of cell proliferation after 1 day by MTT assay; type: functional, cell-based; conditions: 24 h
In short: (§1)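 MTT assay with 10,000 cells/well seeded on day 1. Ligands added on day 2 at 1, 5, 10, 50 and 100 μM, from 20 mM DMSO stocks, for 1 or 2 days. Six replicate wells per drug, untreated control column. IC50 is the concentration giving 0.5 fraction affected versus untreated controls, taken from dose–effect curves. Each experiment in triplicate.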

LoVo [6] = assay: Antitumor activity against human LoVo cells assessed as inhibition of cell proliferation after 2 days by MTT assay; type: functional, cell-based; conditions: 48 h; in short: as §1
HCT-15 [7] = assay: Antitumor activity against human HCT15 cells assessed as inhibition of cell proliferation after 1 day by MTT assay; type: functional, cell-based; conditions: HCT-15, 24 h; in short: as §1
HT-29 [8] = assay: Antitumor activity against human HT-29 cells assessed as inhibition of cell proliferation after 2 days by MTT assay; type: functional, cell-based; conditions: HT-29, 48 h; in short: as §1
HT-29 [9] = assay: Induction of apoptosis in human HT-29 cells at IC50 by Annexin V-FITC/propidium iodide staining based flow cytometry; type: functional, cell-based; conditions: TDE = time-dependent effect
HT-29 [10] = assay: Antitumor activity against human HT-29 cells assessed as inhibition of cell proliferation after 1 day by MTT assay; type: functional, cell-based; conditions: HT-29, 24 h; in short: as §1
HCT-15 [11] = assay: Antitumor activity against human HCT15 cells assessed as inhibition of cell proliferation after 2 days by MTT assay; type: functional, cell-based; conditions: HCT-15, 48 h; in short: as §1
[12] = target: T4, Peroxisome proliferator-activated receptor alpha (Homo sapiens) (UniProt Q07869); assay: Agonist activity at human GAL4-fused PPARalpha ligand binding domain expressed in HepG2 cells after 20 hrs by luciferase reporter gene transactivation assay relative to WY14643; type: cell-based
T4 sequence (whole entry): T1 sequence (Q07869 whole entry)
In short: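 GAL4-human PPARα LBD chimera (30 ng) with Gal5-TK luciferase reporter (100 ng) and pCMVβgal (250 ng), calcium-phosphate transfected into HepG2 (MEM, 10% FBS) seeded 10⁵ cells/well. Ligands added 4 h post-transfection for 20 h, in triplicate. Luciferase read in cell extracts, normalised to β-galactosidase activity. Experiments repeated at least twice.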

[13] = target: T5, Peroxisome proliferator-activated receptor gamma (Homo sapiens) (UniProt P37231); conditions: BL21-DE3
T5 sequence (whole entry): T2 sequence (P37231 whole entry)

[14] = target: T2, Peroxisome proliferator-activated receptor gamma; assay: Binding affinity to PPARgamma ligand binding domain by isothermal titration calorimetry
Mus musculus [15] = assay: Increase in liver weight in high fat diet fed-induced obesity and insulin resistance C57Bl/6J mouse model at 100 mg/kg/day, po administered once daily for 2 weeks; type: functional, organism-based
Mus musculus [16] = assay: Induction of PPARalpha-mediated upregulation of Acadl mRNA expression in liver of high fat diet fed-induced obesity and insulin resistance C57Bl/6J mouse model at 100 mg/kg/day, po administered once daily for 2 weeks by real time qPCR analysis; type: functional, organism-based
In short: (§2)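 Livers came from mice fed a high-fat diet for 16 weeks, then gavaged once daily for 2 weeks in 0.5% hypromellose, and were snap-frozen at sacrifice. Total RNA was extracted with Trizol and cleaned up on RNeasy columns. 1 μg RNA was used for mRNA quantitation.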

Mus musculus [17] = assay: Induction of PPARalpha-mediated upregulation of Acadm mRNA expression in liver of high fat diet fed-induced obesity and insulin resistance C57Bl/6J mouse model at 100 mg/kg/day, po administered once daily for 2 weeks by real time qPCR analysis; type: functional, organism-based; in short: as §2
Mus musculus [18] = assay: Induction of PPARalpha-mediated upregulation of Acox1 mRNA expression in liver of high fat diet fed-induced obesity and insulin resistance C57Bl/6J mouse model at 100 mg/kg/day, po administered once daily for 2 weeks by real time qPCR analysis; type: functional, organism-based; in short: as §2
Mus musculus [19] = assay: Reduction of body weight in high fat diet fed-induced obesity and insulin resistance C57Bl/6J mouse model at 10 mg/kg/day, po administered once daily for 2 weeks relative to control; type: functional
In short: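 Male C57Bl/6J mice, 6 weeks old, on high-fat diet for 16 weeks. Then dosed once daily for 2 weeks by oral gavage in 0.5% hypromellose; doses chosen in a preliminary dose-finding study. Body weight measured at end of treatment versus HFD controls, 6 mice per group.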

Mus musculus [20] = assay: Reduction of visceral fat weight in high fat diet fed-induced obesity and insulin resistance C57Bl/6J mouse model at 10 mg/kg/day, po administered once daily for 2 weeks measured on day 12 by in vivo magnetic resonance imaging analysis; type: functional, organism-based
In short: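 Mice fed a high-fat diet for 16 weeks were gavaged daily for 2 weeks in 0.5% hypromellose. Under 1% isoflurane they were scanned at 4.7 T with sixteen 1 mm axial T1-weighted slices from kidneys to bladder. Visceral fat was expressed as percentage of total image area, 3 mice per group.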

Row | EC50 ([1]; read-out: EC50) [µM] | EC50 ([2]; read-out: EC50) [µM] | Emax [12] | Kd [14] [µM] | EC50 ([4]; read-out: EC50) [µM] | SMILES | EC50 ([1]; hepg2) | other results
1 |  |  |  |  |  | Cc1c(C)c2c(c(C)c1O)CCC(C)(COc1ccc(CC3SC(=O)NC3=O)cc1)O2 (centres undefined) [TROGLITAZONE] |  | IC50 (LoVo [5]): > 100 µM; IC50 (LoVo [6]): 65 µM; IC50 (HCT-15 [7]): > 100 µM; IC50 (HT-29 [8]): 50 µM; Activity (HT-29 [9]): tde; IC50 (HT-29 [10]): > 100 µM; IC50 (HCT-15 [11]): 50.9 µM
2 | 0.025 | 0.15 | 93% | 1.5 | 0.13 | CCCCCCCN(CCc1ccc(O[C@H](C)C(=O)O)cc1)c1nc2ccccc2o1 |  | deltaT [13]: 2 °C
3 |  |  |  |  |  | CC(C)OC(=O)C(C)(C)Oc1ccc(C(=O)c2ccc(Cl)cc2)cc1 |  | Activity (Mus musculus [15]): Active; Activity (Mus musculus [16]): Active; Activity (Mus musculus [17]): Active; Activity (Mus musculus [18]): Active
4 | 0.122 | 0.8 | 87% | 7.7 | 0.57 | CCCCCCCN(CCc1ccc(OCC(=O)O)cc1)c1nc2ccccc2o1 |  | 
5 |  |  |  |  |  | Cc1cccc(Nc2cc(Cl)nc(SCC(=O)O)n2)c1C [PIRINIXIC ACID] |  | EC50 ([2]; hepg2): Not Active
6 | 0.62 | 2.3 | 78% | 3.3 | 0.85 | CCCCCCCN(CCc1ccc(O[C@@H](C)C(=O)O)cc1)c1nc2ccccc2o1 |  | deltaT [13]: 2 °C

Row | SMILES | EC50 ([1]; read-out: EC50) [µM] | EC50 ([2]; read-out: EC50) [µM] | Emax [12] | Kd [14] [µM] | EC50 ([4]; read-out: EC50) [µM] | EC50 ([1]; hepg2) | other results
7 | CCCCCCCN(CCc1ccc(O[C@H](Cc2ccccc2)C(=O)O)cc1)c1nc2ccccc2o1.NC1CCCCC1 | 1.72 | 2.7 |  |  |  |  | solubility [3]: Insoluble; EC50 ([4]; cos-1): Not Active
8 | CCCc1c(OCCCOc2ccc(OCC(=O)O)cc2)ccc(C(C)=O)c1O |  |  |  |  | 0.021 | Not Active | EC50 ([2]; hepg2): Not Active
9 | CN(CCOc1ccc(CC2SC(=O)NC2=O)cc1)c1ccccn1 (centres undefined) [ROSIGLITAZONE] |  |  | inactive |  |  | Not Active | inhibition (Mus musculus [19]): inactive; inhibition (Mus musculus [20]): inactive
10 | CCCCCCCN(CCc1ccc(O[C@@H](Cc2ccccc2)C(=O)O)cc1)c1nc2ccccc2o1.NC1CCCCC1 |  | 1.7 |  |  |  | Not Active | solubility [3]: Insoluble; EC50 ([4]; cos-1): Not Active
